Screening results (PubChem BioAssay)
Most compounds without a hit are left out; they make up all but 3.5% or so of the library.
PAFAH2 FP inh = PAFAH2 enzyme inhibitors, primary screen, biochemical, fluorescence polarization, human; Platelet-activating factor acetylhydrolase 2, cytoplasmic (Homo sapiens), Q99487; recombinant PAFAH2, FP-rhodamine activity probe; inhibition, % at 3.39 µM; hit rate 0.99% among 340,000; AID 492956, 2010;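 active = inhibition above the mean over all tested compounds plus 3 SD, cut at about 30% in these data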;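 also: inhibitors block probe labeling of enzyme so polarization drops; 0% = enzyme with DMSO and 100% = wells lacking PAFAH2 protein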
Apaf1 inhib = inhibitors of human Apaf-1 apoptosome, primary screen, biochemical, DEVD-Rh110 fluorescence, uHTS | hit rate 0.71% among 330,000 | AID 489030, 2010 | reconstituted apoptosome caspase-3 activity | inhibition, % at 20 µM; active = inhibition of at least 40% at 20 µM;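 also: plate controls were DMSO wells for no effect and DEVD-CHO caspase inhibitor wells for full effect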
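Material: reconstituted apoptosome with Apaf-1, cytochrome c, caspase-9, procaspase-3, dATP. Technique: Rh110 fluorescence intensity. Buffer or medium: pH 7.5 Hepes buffer with CHAPS, BSA, DTT. Times: 30 min plus 50 min, RT.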
pPAFAH FP inh = pPAFAH enzyme inhibitors, primary screen, biochemical, fluorescence polarization, human | Platelet-activating factor acetylhydrolase (Homo sapiens), Q13093 | recombinant pPAFAH, FP-rhodamine probe fluorescence polarization | inhibition, % at 3.39 µM | hit rate 1.5% among 330,000 | AID 463082, 2010;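 active = inhibition above the mean inhibition across the screen plus 3 SD, cut at about 25% in these data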;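 also: inhibitors block binding of the rhodamine activity-based probe so polarization drops; 0% = enzyme with DMSO and 100% = wells lacking pPAFAH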
PAFAH1B3 FP inh = PAFAH1B3 enzyme inhibitors, primary screen, biochemical, fluorescence polarization, human | Platelet-activating factor acetylhydrolase IB subunit alpha1 (Homo sapiens), Q15102 | recombinant PAFAH1B3, FP-rhodamine probe | inhibition, % at 3.39 µM | hit rate 0.28% among 340,000;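 active = inhibition above the screen-wide average of all tested compounds plus 3 SD, cut at about 25% in these data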;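 also: 0% = enzyme with DMSO only and 100% = wells lacking PAFAH1B3 protein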
Target sequence (Q15102 whole entry, looked up): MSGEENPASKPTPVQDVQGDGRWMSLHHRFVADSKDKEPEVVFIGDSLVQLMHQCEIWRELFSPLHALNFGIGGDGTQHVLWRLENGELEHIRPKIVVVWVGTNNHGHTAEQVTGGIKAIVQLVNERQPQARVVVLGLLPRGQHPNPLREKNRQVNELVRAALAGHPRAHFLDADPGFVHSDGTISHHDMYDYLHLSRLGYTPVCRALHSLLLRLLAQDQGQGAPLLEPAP
PREPL inh = PREPL enzyme inhibitors, primary screen, biochemical, fluorescence polarization | inhibition, % at 5.96 µM | recombinant PREPL, fluorescence polarization activity-based probe | hit rate 0.68% among 320,000 | AID 2751, 2010 | Prolyl endopeptidase-like (Homo sapiens), Q4J6C6; in the data active = inhibition above about 43%;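 also: 0% = enzyme with DMSO and 100% = wells lacking enzyme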
PAFAH1B2 FP inh = PAFAH1B2 enzyme inhibitors, primary screen, biochemical, fluorescence polarization, human. recombinant PAFAH1B2, FP-rhodamine activity probe. AID 492953, 2010. inhibition, % at 3.39 µM. Platelet-activating factor acetylhydrolase IB subunit alpha2 (Homo sapiens), P68402. hit rate 1.2% among 340,000;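 active = inhibition above the mean of all tested compounds plus 3 SD, cut at about 24% in these data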;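 also: 0% = enzyme with DMSO and 100% = wells lacking PAFAH1B2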
Target sequence (P68402 whole entry, looked up): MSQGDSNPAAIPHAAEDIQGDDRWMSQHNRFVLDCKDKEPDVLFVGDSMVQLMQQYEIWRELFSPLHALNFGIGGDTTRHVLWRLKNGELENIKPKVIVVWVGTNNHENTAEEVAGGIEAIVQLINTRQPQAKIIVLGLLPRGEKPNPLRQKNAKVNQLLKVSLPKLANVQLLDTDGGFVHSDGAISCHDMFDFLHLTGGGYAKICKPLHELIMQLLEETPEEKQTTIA
Apaf-1 inh conf = Apaf-1 inhibitors, single-dose retest, confirmation, biochemical, fluorescence, DEVD-Rh110, 20 µM. reconstituted apoptosome, caspase-3 DEVD-Rh110 fluorescence. hit rate 25% among 1,800. shares compounds with Apaf1 inhib. inhibition, % at 20 µM;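 active = mean inhibition of at least 40% at 20 µM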;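 also: plate controls were DMSO wells for no effect and DEVD-CHO caspase inhibitor control wells for full effect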
Rh110 interf inh = Rh110 fluorescence interference by putative Apaf-1 inhibitors, confirmation, artefact control for Apaf-1 inhibitor project, biochemical, 20 µM. AID 504615, 2011. shares compounds with Apaf1 inhib. activation (fluorescence interference), % at 20 µM. 1,800 tested, under 10 active. quenched caspase reaction;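 active = signal rise of 40% or more at 20 µM, treated as a fluorescence artifact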
Apaf1 inh interf = fluorescence interference of Apaf-1 inhibitor hits, dose response, artefact control for Apaf-1 inhibitor project | AID 588538, 2011 | 460 tested, under 10 active | IC50, µM | fluorescence interference counterscreen, Apaf-1 assay format | shares compounds with Apaf1 inhib; call rule not given here
The depositor's hits bear a star; . = not tested or not shown.

SMILES | PAFAH2 FP inh | Apaf1 inhib | pPAFAH FP inh | PAFAH1B3 FP inh | PREPL inh | PAFAH1B2 FP inh | Apaf-1 inh conf | Rh110 interf inh | others
O=C(c1ccccc1)c1coc2ccc(O)c(Cl)c12 | -3 | -16 | 6 | 4 | -1 | -2 | . | .
CCOC(=O)C1CCN(S(=O)(=O)c2ccc3c4c2CC(=O)N4CC(C)S3)CC1 (centres undefined) | 4 | 44* | -2 | 7 | -6 | -5 | 39 | 18
COc1cc(-c2ccc(Nc3ccccc3C(=O)O)c(OC)c2)ccc1Nc1ccccc1C(=O)O | 54* | 48* | . | 29* | . | 12 | 49* | 0 | Apaf1 inh interf=>100
CN(C)CCOc1ccc(C(C)(C)c2ccccc2)cc1 | 5 | -11 | 5 | 10 | -14 | 5 | . | .
C=C[C@H]1CN2CC[C@H]1C[C@H]2[C@H](O)c1ccnc2ccc(OC)cc12 | 1 | 17 | -3 | -2 | -7 | 2 | . | .
O=C(NCc1ccco1)c1ccc([N+](=O)[O-])o1 | 1 | 6 | 7 | 7 | 2 | 2 | . | .
CC(C)(C)c1ccc(C(O)CCCN2CCC(C(O)(c3ccccc3)c3ccccc3)CC2)cc1 (centres undefined) | 8 | 53* | 3 | -7 | 3 | -2 | 16 | 3
CSCCC(NC(=O)COc1ccccc1)C(=O)N1CCC(C(N)=O)CC1 (centres undefined) | 4 | 64* | -3 | 4 | 0 | -1 | 33 | 5
COc1cc(/C=C2\CCCc3c2nc2ccccc2c3C(=O)O)cc(OC)c1O | 10 | -6 | 9 | 5 | 7 | -1 | . | .
Cc1cccc(OCC(=O)Nc2nnc(S(=O)(=O)N3CCCCC3)s2)c1 | 1 | -3 | -1 | 4 | 0 | 5 | . | .
COc1ccc(-c2csc(Cc3nnc(N4CCOCC4)n3-c3ccccc3)n2)cc1OC | 1 | -8 | 5 | 4 | 8 | 2 | . | .
CN(Cc1ccc(F)cc1)C(=O)CNC(=O)c1cccs1 | -2 | 56* | -2 | 8 | -3 | 2 | 41* | 4 | Apaf1 inh interf=>100
Cc1cc(NS(=O)(=O)c2ccc(NC(=O)Cc3cccs3)cc2)no1 | 6 | 1 | 7 | -3 | 5 | 6 | . | .
O=C1NC[C@H](c2ccccc2)OC(=O)[C@@H](Cc2ccc(F)cc2)C/C=C\C[C@H]1CC(=O)N(CCO)Cc1ccccc1 | 3 | 32 | 0 | 11 | 12 | 16 | . | .
Oc1cccc(/C=N/Nc2cc(N3CCCC3)nc(N3CCCC3)n2)c1 | -6 | 97* | 11 | 8 | 35 | 3 | 99* | 11 | Apaf1 inh interf=>100
FC(F)(F)c1cc(CCN2CCNC[C@@H]2CC2CCCCC2)cc(C(F)(F)F)c1 | 19 | 79* | -3 | 5 | 18 | 5 | 41* | 22 | Apaf1 inh interf=>100
COc1ccccc1C(=O)NC(CCSC)C(=O)N1CCC(Cc2ccccc2)CC1 (centres undefined) | -8 | 44* | 4 | 1 | -7 | 3 | 29 | 0
CCOC(=O)Nc1ccc(NCc2ccc(F)cc2)nc1N | 0 | 96* | 17 | 8 | 28 | 3 | 53* | 4 | Apaf1 inh interf=>100
NC(=O)c1ccc(NC(=O)COC(=O)c2cc3c(s2)CCC3)cc1 | 11 | -13 | 8 | 6 | 4 | 0 | . | .
N#CC(C#N)=C1C=C2C=C(N3CCCCC3)CCC2CC1 (centres undefined) | . | . | 13 | . | 8 | . | . | .
CCN(C(=O)CSc1nnc(COc2ccccc2F)n1N)c1c(N)n(Cc2ccccc2)c(=O)[nH]c1=O | 6 | . | . | -1 | . | -5 | . | .
COc1cccc(CNC(=O)CCS(=O)(=O)c2cccs2)c1 | -1 | -1 | 9 | 2 | -11 | 7 | . | .
COc1ccc(-c2cc(=O)n(-c3ccc([N+](=O)[O-])cc3)[nH]2)cc1 | 19 | 65* | 1 | 13 | 8 | 5 | 14 | 4
S=C(NCc1ccc2c(c1)OCO2)Nc1ccc2nsnc2c1 | 10 | 62* | 6 | 3 | -18 | 3 | 8 | 2
O=C(CN1CCCC1)NCC1(c2ccccc2)CCOCC1 | -3 | -11 | 2 | 6 | 4 | -3 | . | .
SMILES | PAFAH2 FP inh | Apaf1 inhib | pPAFAH FP inh | PAFAH1B3 FP inh | PREPL inh | PAFAH1B2 FP inh | Apaf-1 inh conf | Rh110 interf inh | others
CN(C)CCCNC(=O)C[C@H]1C[C@H](C(=O)N2CCCCC2)[C@@]2(CCc3ccccc3)c3[nH]c4ccc(Cl)cc4c3CCN2C1=O | 3 | 74* | -4 | 4 | . | -2 | 29 | 21
O=C(Cc1ccc(Br)cc1)Nc1cccc(Cl)c1 | . | 9 | -4 | . | 0 | . | . | .
CC(OC(=O)Cc1ccccc1[N+](=O)[O-])C(=O)Nc1ccc(Cl)cn1 (centres undefined) | -2 | 1 | 3 | 3 | 8 | 4 | . | .
CC(C)(C)c1ccc(-c2nn(CCC#N)cc2/C=N/O)cc1 | -3 | 50* | 5 | -4 | -5 | 8 | 39 | 7
Cc1ccccc1OCC(=O)Nc1ccc(N2CCOCC2)cc1N1CCOCC1 | 17 | 4 | 4 | 5 | 32 | -1 | . | .
CC(C)(C)c1ccc(C(=O)Nc2cccc3ncccc23)cc1 | 0 | 26 | 1 | 0 | 4 | 3 | . | .
NS(=O)(=O)c1cccc(NC(=O)CNC(=O)CC23CC4CC(CC(C4)C2)C3)c1 | 2 | -5 | 4 | 3 | 6 | 13 | . | .
COC(=O)C1=C(C)N(Cc2ccccc2)C(=NCCc2c[nH]c3ccccc23)N[C@H]1c1cccc(F)c1 | 3 | 60* | -2 | 9 | -1 | 2 | 21 | 7
COc1ccc(/C=N/NC(=O)c2nn(-c3ccc(Cl)cc3)c(=O)c3c(N)scc23)cc1 | 5 | 54* | 22 | 8 | 25 | 10 | 26 | 4
FC(F)(F)c1cc(CCN2CCNC[C@@H]2c2ccccc2)cc(C(F)(F)F)c1 | 3 | 61* | 7 | -6 | 9 | 5 | 17 | 8
CC(=O)CSc1ncnc2sc3c(c12)CCC3 | 1 | -10 | 5 | 1 | -12 | -4 | . | .
CC1(C)Cc2ccccc2C2=NNC(=O)C2=N1 | 0 | 62* | 5 | 11 | 0 | 11 | 64* | 3 | Apaf1 inh interf=>100
COc1cc(OC)c(OC)cc1CNC(=O)c1cc(S(=O)(=O)N2CCOCC2)ccc1F | 3 | -9 | 1 | 10 | 2 | 0 | . | .
